Results: ChEMBL document CHEMBL4145477, “Inhibitor of the human telomerase reverse trancriptase (hTERT) gene promoter induces cell apoptosis via a mitochondrial-dependent pathway” (Eur J Med Chem, 2018)
The source made the active and inactive calls.

Key:
[1] = (§1) Inhibition of human TERT promoter activity expressed in human HeLa cells after 24 hrs by luciferase reporter gene assay; type: cell-based
Procedure, shortened: (§2)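 HeLa cells co-transfected with hTERT promoter–luciferase (P-3996) or pGL2 vector plus pCMV-β-gal. Replated at 5×10^3/well, then treated 24 h in DMEM with 3% FBS at 1–16 µM. Luciferase normalized to β-galactosidase and expressed as fold of 0.1% DMSO control. Three repeats.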

HeLa [2] = assay: as §1; type: cell-based; procedure, shortened: as §2
HeLa [3] = assay: Antiproliferative activity against human HeLa cells at 5 uM by MTT assay; type: functional, cell-based; conditions: TDE = time-dependent effect
Procedure, shortened: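 HeLa cells seeded 5,000/well in triplicate, exposed to 5 µM for 24 or 48 h. MTT added at 0.5 mg/ml final for 4 h at 37 °C in the dark. Formazan dissolved in DMSO and read at 570 nm. Three independent experiments.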

L02 = assay: Antiproliferative activity against human LO2 cells at 1 to 16 uM after 48 hrs by MTT assay; type: cell-based; conditions: l02, 48 h
Procedure, shortened: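 L02 cells given 1, 2, 4, 8 and 16 µM for 48 h. Seeded 5,000/well in triplicate. MTT 0.5 mg/ml final, 4 h at 37 °C in the dark, DMSO solubilization, absorbance at 570 nm. Three independent experiments. IC50 from probit regression of relative absorbance.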

HeLa [4] = assay: Inhibition of TERT promoter activity in human HeLa cells assessed as decrease in relative length of telomeres treated up to 22 generations by Q-PCR analysis; type: cell-based
Procedure, shortened: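 HeLa cells cultured with compound or DMSO for 22 generations. Telomere length measured by qPCR as telomere/36B4 single-copy gene (T/S) ratio relative to a reference DNA. Samples run in duplicate, threshold 0.5.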

HeLa [5] = assay: Inhibition of colony formation in human HeLa cells at 5 uM after 3 weeks; type: functional, cell-based
Procedure, shortened: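 HeLa cells treated with 5 µM and grown 3 weeks. Colonies photographed and colony-formation efficiency quantified.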

HeLa [6] = assay: Induction of apoptosis in human HeLa cells assessed as chromatin condensation at 5 uM after 48 hrs by DAPI staining-based fluorescence microscopic analysis; type: functional, cell-based
Procedure, shortened: (§3)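 Cells fixed in 5% paraformaldehyde and permeabilized with 0.1% Triton X-100 in PBS. Stained 10 min with DAPI (1 µg/mL) and examined by fluorescence microscopy. Nuclei with chromatin condensation and fragmentation scored apoptotic.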

HeLa [7] = assay: Induction of apoptosis in human HeLa cells assessed as cell shrinkage at 5 uM after 48 hrs by DAPI staining-based fluorescence microscopic analysis; type: functional; procedure, shortened: as §3
HeLa [8] = assay: Induction of apoptosis in human HeLa cells assessed as increase in cleaved caspase-3 levels at 5 uM after 24 hrs by Western blot analysis; type: functional, cell-based
Procedure, shortened: (§4)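 Treated cells lysed in ice-cold Tris-HCl pH 7.5/NaCl/NP-40 buffer with protease inhibitors. Equal protein separated by SDS-PAGE and transferred to nitrocellulose. Blocked in 5% milk in PBST, primary antibodies overnight at 4 °C, secondary 1 h at room temperature, infrared imaging. β-actin probed alongside.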

HeLa [9] = assay: Induction of apoptosis in human HeLa cells assessed as increase in cleaved caspase-9 levels at 5 uM after 24 hrs by Western blot analysis; type: functional, cell-based; procedure, shortened: as §4
HeLa [10] = assay: Induction of apoptosis in human HeLa cells assessed as decrease in Bcl-2 levels at 5 uM after 24 hrs by Western blot analysis; type: functional, cell-based; procedure, shortened: as §4
HeLa [11] = assay: Induction of apoptosis in human HeLa cells assessed as increase in Bax levels at 5 uM after 24 hrs by Western blot analysis; type: functional, cell-based; procedure, shortened: as §4
HeLa [12] = assay: Induction of apoptosis in human HeLa cells assessed as viable cells at 5 uM after 48 hrs by Annexin V-FITC/propidium iodide staining-based flow cytometric analysis (reference value: 74%); type: functional; conditions: read-out: Activity
HeLa [13] = assay: Induction of apoptosis in human HeLa cells assessed as early apoptotic cells at 5 uM after 48 hrs by Annexin V-FITC/propidium iodide staining-based flow cytometric analysis (reference value: 9.5%); type: functional
HeLa [14] = assay: Induction of apoptosis in human HeLa cells assessed as late apoptotic cells at 5 uM after 48 hrs by Annexin V-FITC/propidium iodide staining-based flow cytometric analysis (reference value: 15%); type: functional
HeLa [15] = assay: Induction of apoptosis in human HeLa cells assessed as necrotic cells at 5 uM after 48 hrs by Annexin V-FITC/propidium iodide staining-based flow cytometric analysis (reference value: 1.5%); type: functional

## O=C1/C(=N\O)c2c(I)cccc2N1Cc1ccc(Cl)cc1
[1]
  EC50: 14 µM
HeLa [2]
  inhibition: Dose-dependent effect

## O=C1/C(=N\O)c2c(Br)cccc2N1Cc1ccc(Cl)cc1
[1]
  EC50: 6 µM

## COc1ccc(-c2cccc3c2/C(=N/O)C(=O)N3Cc2ccc(Cl)cc2)cc1
[1]
  EC50: 12 µM

## O=C1/C(=N\O)c2c(-c3ccc(C(F)(F)F)cc3)cccc2N1Cc1ccc(Cl)cc1
HeLa [3]
  Activity: Tde
L02
  Activity: Non-Toxic
[1]
  EC50: 5 µM
HeLa [4]
  inhibition: Active
HeLa [5]
  inhibition: Active
HeLa [6]
  Activity: Active
HeLa [7]
  Activity: Active
HeLa [8]
  Activity: Active
HeLa [9]
  Activity: Active
HeLa [10]
  Activity: Active
HeLa [11]
  Activity: Active
HeLa [12]
  viability at 5 µM: 38%
HeLa [13]
  Activity: 30.6%
HeLa [14]
  Activity: 29.1%
HeLa [15]
  Activity: 2.2%

## O=C1/C(=N\O)c2c(Cl)cccc2N1Cc1ccc(Cl)cc1
[1]
  EC50: 13 µM
